Reference: ChEMBL document CHEMBL3102810, “Alkylamino derivatives of pyrazinamide: synthesis and antimycobacterial evaluation” (Bioorg Med Chem Lett, 2014)
Values after ≈ are worked out from the molar mass of the structure shown. Active and inactive are the calls of the source. No cut-off for these calls is given here.

What was measured:
Aspergillus fumigatus = test: Antifungal activity against Aspergillus fumigatus 231 after 72 to 120 hrs by microdilution broth method; format: functional, organism-based
Lichtheimia corymbifera = test: Antifungal activity against Absidia corymbifera 272 after 72 to 120 hrs by microdilution broth method; format: functional, organism-based
[1] = system: Mycobacterium tuberculosis; test: Antimycobacterial activity against Mycobacterium tuberculosis H37Rv CNCTC My 331/88 after 5 days by microplate alamar blue assay; format: functional; conditions: H37Rv CNCTC My 331/88, 120 h
Method in brief: (§1)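 Microplate alamar blue assay run at pH 5.6, using conditions optimized for pyrazinamide. Strains came from the Czech National Collection of Type Cultures. MIC was read in µg/mL and converted to µM using molecular weight.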

Candida tropicalis = test: Antifungal activity against Candida tropicalis 156 after 72 to 120 hrs by microdilution broth method; format: functional, organism-based
Mycobacterium kansasii [2] = test: Antimycobacterial activity against pyrazinamide-resistant Mycobacterium kansasii CNCTC My 235/80 after 5 days by microplate alamar blue assay; format: functional; conditions: CNCTC My 235/80, 120 h; method in brief: as §1
[3] = system: Trichophyton mentagrophytes; test: Antifungal activity against Trichophyton mentagrophytes after 72 to 120 hrs by microdilution broth method; format: functional, organism-based
Mycobacterium avium [4] = test: Antimycobacterial activity against pyrazinamide-resistant Mycobacterium avium CNCTC My 80/72 after 5 days by microplate alamar blue assay; format: functional; conditions: CNCTC My 80/72, 120 h; method in brief: as §1
Nakaseomyces glabratus = test: Antifungal activity against Candida glabrata 20/I after 72 to 120 hrs by microdilution broth method; format: functional, organism-based
Klebsiella pneumoniae [5] = test: Antibacterial activity against ESBL positive Klebsiella pneumoniae J 14368/08 after 24 to 48 hrs by microdilution broth method; format: functional, organism-based
Method in brief: (§2)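 Antibacterial screen with compound concentrations up to a highest level of 500 µM. Results expressed as MIC in µM.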

Klebsiella pneumoniae [6] = test: Antibacterial activity against Klebsiella pneumoniae D 11750/08 after 24 to 48 hrs by microdilution broth method; format: functional, organism-based; method in brief: as §2
Mycobacterium avium [7] = test: Antimycobacterial activity against pyrazinamide-resistant Mycobacterium avium CNCTC My 152/73 after 5 days by microplate alamar blue assay; format: functional; conditions: CNCTC My 152/73, 120 h; method in brief: as §1
Trichosporon asahii = test: Antifungal activity against Trichosporon asahii 1188 after 72 to 120 hrs by microdilution broth method; format: functional, organism-based
Escherichia coli = test: Antibacterial activity against Escherichia coli CCM 4517 after 24 to 48 hrs by microdilution broth method; format: functional, organism-based; method in brief: as §2
[8] = system: Trichophyton mentagrophytes; test: Antifungal activity against Trichophyton mentagrophytes 445 after 72 to 120 hrs by microdilution broth method; format: functional, organism-based
Pseudomonas aeruginosa = test: Antibacterial activity against Pseudomonas aeruginosa CCM 1961 after 24 to 48 hrs by microdilution broth method; format: functional, organism-based; method in brief: as §2
[9] = system: Staphylococcus epidermidis; test: Antibacterial activity against methicillin-resistant Staphylococcus epidermidis H 5996/08 after 24 to 48 hrs by microdilution broth method; format: functional, organism-based
[10] = system: Staphylococcus epidermidis; test: Antibacterial activity against Staphylococcus epidermidis H 6966/08 after 48 hrs by microdilution broth method; format: functional; conditions: for MIC95: H 6966/08, 48 h; method in brief: as §2
Pichia kudriavzevii = test: Antifungal activity against Candida krusei E28 after 72 to 120 hrs by microdilution broth method; format: functional, organism-based
Enterococcus sp. = test: Antibacterial activity against Enterococcus sp. J 14365/08 after 24 to 48 hrs by microdilution broth method; format: functional, organism-based; method in brief: as §2
Staphylococcus aureus = test: Antibacterial activity against Staphylococcus aureus CCM 4516/08 after 24 to 48 hrs by microdilution broth method; format: functional, organism-based; method in brief: as §2
[11] = system: Staphylococcus epidermidis; test: Antibacterial activity against Staphylococcus epidermidis H 6966/08 after 24 hrs by microdilution broth method; format: functional; conditions: H 6966/08, 24 h; method in brief: as §2
[12] = Lipophilicity, log K of the compound by HPLC analysis; format: physicochemical
Candida albicans = test: Antifungal activity against Candida albicans ATCC 44859 after 72 to 120 hrs by microdilution broth method; format: functional, organism-based
HepG2 = test: Cytotoxicity against human HepG2 cells after 24 hrs; format: cell-based; conditions: HepG2, 24 h
Method in brief: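 HepG2 human liver cells; loss of viability measured by a colorimetric tetrazolium-reduction assay. IC50 derived from the toxicity curves. Where limited solubility in the culture medium capped the tested concentration, only an estimate of the toxic concentration was given.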

[13] = Selectivity index, ratio of IC50 for human HepG2 cells to MIC for Mycobacterium tuberculosis H37Rv CNCTC My 331/88; format: toxicity, cell-based; conditions: read-out: Selectivity Index
Method in brief: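 HepG2 human liver cell viability was measured by a colorimetric tetrazolium-reduction assay, and IC50 was derived from the toxicity curves. MIC against M. tuberculosis H37Rv came from the alamar blue microplate assay at pH 5.6. SI = IC50/MIC, both in molar units.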

[14] = system: Staphylococcus epidermidis; test: Antibacterial activity against Staphylococcus epidermidis H 6966/08 up to 500 uM after 24 to 48 hrs by microdilution broth method; format: functional, organism-based; method in brief: as §2
[15] = system: Mycolicibacterium smegmatis; test: Antimycobacterial activity against pyrazinamide-resistant Mycobacterium smegmatis; format: functional
Mycobacterium kansasii [16] = test: Antimycobacterial activity against pyrazinamide-resistant Mycobacterium kansasii; format: functional
Mycobacterium avium [17] = test: Antimycobacterial activity against pyrazinamide-resistant Mycobacterium avium; format: functional
[18] = system: Mycobacterium tuberculosis; test: Antimycobacterial activity against pyrazinamide-sensitive Mycobacterium tuberculosis; format: functional
[19] = system: Mycolicibacterium fortuitum; test: Antimycobacterial activity against pyrazinamide-resistant Mycobacterium fortuitum; format: functional

Structure (SMILES) | Activity (Aspergillus fumigatus) | Activity (Lichtheimia corymbifera) | MIC [1] | Activity (Candida tropicalis) | MIC (Mycobacterium kansasii [2]) | Activity [3] | MIC (Mycobacterium avium [4]) | Activity (Nakaseomyces glabratus) | Activity (Klebsiella pneumoniae [5]) | Activity (Klebsiella pneumoniae [6]) | MIC (Mycobacterium avium [7]) | Activity (Trichosporon asahii) | Activity (Escherichia coli) | Activity [8] | Activity (Pseudomonas aeruginosa) | Activity [9] | MIC95 [10] | Activity (Pichia kudriavzevii) | Activity (Enterococcus sp.) | Activity (Staphylococcus aureus) | other results
CCCCCCNc1cncc(C(N)=O)n1 | inactive | inactive | 100 µg/mL | inactive | > 100 µg/mL | inactive | > 100 µg/mL | inactive | inactive | inactive | > 100 µg/mL | inactive | inactive | inactive | inactive | inactive | 125 µM (≈ 27.8 µg/mL) | inactive | inactive | inactive | MIC95 [11]: 62.5 µM (≈ 13.9 µg/mL); log K [12]: 0.2051; Activity (Candida albicans): inactive
CC1(C)S[C@@H]2[C@H](NC(=O)Cc3ccccc3)C(=O)N2[C@H]1C(=O)O [PENICILLIN G] |  |  |  |  |  |  |  |  |  |  |  |  |  |  |  |  | 250 µM (≈ 83.6 µg/mL) |  |  |  | MIC95 [11]: 125 µM (≈ 41.8 µg/mL)
NC(=O)c1cncc(Cl)n1 | inactive | inactive | 635 µM | inactive | > 100 µg/mL | inactive | > 100 µg/mL | inactive | inactive | inactive | > 100 µg/mL | inactive | inactive | inactive | inactive | inactive |  | inactive | inactive | inactive | IC50 (HepG2): 3500 µM; selectivity ratio [13]: 5.5; Activity [10]: inactive; Activity [14]: inactive; log K [12]: -0.4165; Activity (Candida albicans): inactive
CCCCCCCCNc1cncc(C(N)=O)n1 | inactive | inactive | 6 µM | inactive | 100 µM | inactive | 100 µM | inactive | inactive | inactive | 100 µM | inactive | inactive | inactive | inactive | inactive |  | inactive | inactive | inactive | IC50 (HepG2): 161 µM; selectivity ratio [13]: 25.8; Activity [10]: inactive; Activity [14]: inactive; log K [12]: 0.6514; Activity (Candida albicans): inactive
NC(=O)c1cnc(Cl)cn1 | inactive | inactive | 317 µM | inactive | 79 µM | inactive | > 100 µg/mL | inactive | inactive | inactive | > 100 µg/mL | inactive | inactive | inactive | inactive | inactive |  | inactive | inactive | inactive | MIC [15]: 8 µg/mL (≈ 50.8 µM); MIC (Mycobacterium kansasii [16]): 8 µg/mL (≈ 50.8 µM); IC50 (HepG2): 1600 µM; MIC (Mycobacterium avium [17]): 8 µg/mL (≈ 50.8 µM); selectivity ratio [13]: 5; Activity [10]: inactive; Activity [14]: inactive; log K [12]: -0.3891; Activity (Candida albicans): inactive; MIC [18]: 8 µg/mL (≈ 50.8 µM); MIC [19]: 8 µg/mL (≈ 50.8 µM)
O=C(O)c1cn(C2CC2)c2cc(N3CCNCC3)c(F)cc2c1=O [CIPROFLOXACIN] |  |  |  |  |  |  |  |  |  |  |  |  |  |  |  |  | 250 µM (≈ 82.8 µg/mL) |  |  |  | MIC95 [11]: 250 µM (≈ 82.8 µg/mL)
NC[C@@H]1O[C@H](O[C@H]2[C@@H](O)[C@H](O[C@@H]3[C@@H](O)[C@H](N)C[C@H](N)[C@H]3O[C@H]3O[C@H](CN)[C@@H](O)[C@H](O)[C@H]3N)O[C@@H]2CO)[C@H](N)[C@@H](O)[C@@H]1O [FRAMYCETIN] |  |  |  |  |  |  |  |  |  |  |  |  |  |  |  |  | 15.6 µM (≈ 9.6 µg/mL) |  |  |  | MIC95 [11]: 7.81 µM (≈ 4.8 µg/mL)
